Active and inactive are the calls of the source. The rule behind the calls is not given here.
Legend:
[1] = target: T1, High affinity 3',5'-cyclic-AMP phosphodiesterase 7A (Homo sapiens, UniProt Q13946); assay: Inhibition of human recombinant PDE7A1 assessed as inhibition of hydrolysis of [3H]cAMP at 10 uM after 20 mins by scintillation proximity assay
Procedure, shortened: (§1)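 Scintillation proximity assay with human recombinant enzyme: PDE7A1 0.02 U, PDE3A 0.02 U, PDE7B 0.5 U, PDE8A 0.5 U. Enzyme incubated with 5 nCi [3H]cAMP and inhibitor in kit buffer for 20 min at 30 °C. SPA beads added and shaken 1 h at room temperature, settled 30 min, radioactivity counted.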

[2] = target: T2, 3',5'-cyclic-AMP phosphodiesterase 4D (Homo sapiens, UniProt Q08499); assay: Inhibition of human recombinant PDE4D3 assessed at 10 uM after 60 mins by IMAP fluorescence polarization assay
[3] = target: T3, 3',5'-cyclic-AMP phosphodiesterase 4B (Homo sapiens, UniProt Q07343); assay: Inhibition of human recombinant PDE4B2 assessed after 60 mins by IMAP fluorescence polarization assay
[4] = tested on: Microglia; assay: Inhibition of LPS-induced NO production in rat microglia treated for 1 hr at 10 uM before LPS challenge measured after 24 hrs by Griess assay; format: functional
Procedure, shortened: (§2)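 After 2 days, cells were pretreated with compound (10 μM), then LPS (10 μg/mL) was added for 24 h. Nitrite in the supernatant was measured by Griess reagent (15 min, room temperature, absorbance 492/540 nm). Mean ± SD of three experiments.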

[5] = target: T4, 3',5'-cyclic-AMP phosphodiesterase 7B (Homo sapiens, UniProt Q9NP56); assay: Inhibition of human recombinant PDE7B assessed as inhibition of hydrolysis of [3H]cAMP at 10 uM after 20 mins by scintillation proximity assay; procedure, shortened: as §1
[6] = target: T3, 3',5'-cyclic-AMP phosphodiesterase 4B; assay: Inhibition of human recombinant PDE4B2 assessed at 10 uM after 60 mins by IMAP fluorescence polarization assay
[7] = tested on: SH-SY5Y; assay: Cytoprotective activity against 6-OHDA-induced death of human SH-SY5Y cells pretreated for 1 hr at 10 uM measured 16 hrs post 6-OHDA challenge by MTT assay; format: functional, cell-based
Procedure, shortened: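 Human neuroblastoma SH-SY5Y grown in F12/EMEM with 2 mM glutamine, 1% nonessential amino acids and 15% FBS at 37 °C, 5% CO2. Semiconfluent cells pretreated 1 h with compound, then 6-OHDA (35 μM) added for 16 h. Viability by MTT (0.5 mg/mL, 4 h), SDS/HCl solubilisation, absorbance 595 nm. Mean ± SD of three experiments.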

[8] = target: T2, 3',5'-cyclic-AMP phosphodiesterase 4D; assay: Inhibition of human recombinant PDE4D3 assessed after 60 mins by IMAP fluorescence polarization assay
[9] = target: T4, 3',5'-cyclic-AMP phosphodiesterase 7B; assay: Inhibition of human recombinant PDE7B assessed as inhibition of hydrolysis of [3H]cAMP after 20 mins by scintillation proximity assay; procedure, shortened: as §1
[10] = tested on: Astrocyte; assay: Inhibition of LPS-induced NO production in rat astrocytes treated for 1 hr at 10 uM before LPS challenge measured after 24 hrs by Griess assay; format: functional, cell-based; procedure, shortened: as §2
[11] = target: cGMP-inhibited 3',5'-cyclic phosphodiesterase 3A (Homo sapiens) (UniProt Q14432); assay: Inhibition of human recombinant PDE3A assessed as inhibition of hydrolysis of [3H]cAMP at 10 uM after 20 mins by scintillation proximity assay; procedure, shortened: as §1
[12] = target: T1, High affinity 3',5'-cyclic-AMP phosphodiesterase 7A; assay: Inhibition of human recombinant PDE7A1 assessed as inhibition of hydrolysis of [3H]cAMP after 20 mins by scintillation proximity assay; procedure, shortened: as §1
[13] = tested on: Mus musculus; assay: Emetogenic potential in surrogate emesis CD1 mouse model assessed as effect on xyclacine/ketamine-induced loss of righting reflex at 0.1 to 10 mg/kg, sc; format: ADME, organism-based; parameters: dose 0.1-10 mg/kg, route subcutaneous; settings: in vivo
[14] = target: Phosphodiesterase 7 (Homo sapiens, UniProt Q13946+Q9NP56); assay: Inhibition of PDE7 (unknown origin); format: protein assay

T4 sequence (Q9NP56 whole entry): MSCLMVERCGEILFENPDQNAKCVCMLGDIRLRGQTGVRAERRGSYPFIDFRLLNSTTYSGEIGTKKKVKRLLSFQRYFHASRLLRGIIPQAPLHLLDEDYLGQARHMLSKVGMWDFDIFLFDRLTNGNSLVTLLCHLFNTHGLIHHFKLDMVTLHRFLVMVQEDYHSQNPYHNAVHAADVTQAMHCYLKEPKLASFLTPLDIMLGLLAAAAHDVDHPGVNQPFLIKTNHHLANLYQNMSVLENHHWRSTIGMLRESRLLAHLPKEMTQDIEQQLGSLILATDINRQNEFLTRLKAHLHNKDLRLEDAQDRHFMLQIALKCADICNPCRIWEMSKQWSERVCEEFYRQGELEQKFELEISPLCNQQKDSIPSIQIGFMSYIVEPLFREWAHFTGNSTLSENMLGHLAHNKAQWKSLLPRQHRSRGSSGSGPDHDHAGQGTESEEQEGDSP
T3 sequence (Q07343 whole entry): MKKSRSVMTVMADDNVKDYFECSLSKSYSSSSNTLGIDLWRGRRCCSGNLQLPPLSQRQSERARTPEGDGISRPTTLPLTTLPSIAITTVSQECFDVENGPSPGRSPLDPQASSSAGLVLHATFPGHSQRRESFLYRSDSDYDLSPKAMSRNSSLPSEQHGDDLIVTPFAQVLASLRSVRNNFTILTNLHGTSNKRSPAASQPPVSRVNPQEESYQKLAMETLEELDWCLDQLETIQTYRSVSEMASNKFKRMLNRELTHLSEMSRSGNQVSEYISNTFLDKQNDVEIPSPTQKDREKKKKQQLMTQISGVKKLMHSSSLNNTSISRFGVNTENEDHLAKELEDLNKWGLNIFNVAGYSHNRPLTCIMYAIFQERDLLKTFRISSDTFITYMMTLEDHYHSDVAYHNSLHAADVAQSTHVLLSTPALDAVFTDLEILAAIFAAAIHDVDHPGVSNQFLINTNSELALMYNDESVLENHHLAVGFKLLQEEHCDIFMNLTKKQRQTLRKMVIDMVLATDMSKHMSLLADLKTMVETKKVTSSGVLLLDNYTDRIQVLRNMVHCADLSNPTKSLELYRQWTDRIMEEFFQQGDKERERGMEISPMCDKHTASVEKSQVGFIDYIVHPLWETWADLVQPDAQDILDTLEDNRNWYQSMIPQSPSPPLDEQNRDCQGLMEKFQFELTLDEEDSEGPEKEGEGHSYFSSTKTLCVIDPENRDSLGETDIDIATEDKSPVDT
Sequence of cGMP-inhibited 3',5'-cyclic phosphodiesterase 3A (Homo sapiens) (Q14432 whole entry): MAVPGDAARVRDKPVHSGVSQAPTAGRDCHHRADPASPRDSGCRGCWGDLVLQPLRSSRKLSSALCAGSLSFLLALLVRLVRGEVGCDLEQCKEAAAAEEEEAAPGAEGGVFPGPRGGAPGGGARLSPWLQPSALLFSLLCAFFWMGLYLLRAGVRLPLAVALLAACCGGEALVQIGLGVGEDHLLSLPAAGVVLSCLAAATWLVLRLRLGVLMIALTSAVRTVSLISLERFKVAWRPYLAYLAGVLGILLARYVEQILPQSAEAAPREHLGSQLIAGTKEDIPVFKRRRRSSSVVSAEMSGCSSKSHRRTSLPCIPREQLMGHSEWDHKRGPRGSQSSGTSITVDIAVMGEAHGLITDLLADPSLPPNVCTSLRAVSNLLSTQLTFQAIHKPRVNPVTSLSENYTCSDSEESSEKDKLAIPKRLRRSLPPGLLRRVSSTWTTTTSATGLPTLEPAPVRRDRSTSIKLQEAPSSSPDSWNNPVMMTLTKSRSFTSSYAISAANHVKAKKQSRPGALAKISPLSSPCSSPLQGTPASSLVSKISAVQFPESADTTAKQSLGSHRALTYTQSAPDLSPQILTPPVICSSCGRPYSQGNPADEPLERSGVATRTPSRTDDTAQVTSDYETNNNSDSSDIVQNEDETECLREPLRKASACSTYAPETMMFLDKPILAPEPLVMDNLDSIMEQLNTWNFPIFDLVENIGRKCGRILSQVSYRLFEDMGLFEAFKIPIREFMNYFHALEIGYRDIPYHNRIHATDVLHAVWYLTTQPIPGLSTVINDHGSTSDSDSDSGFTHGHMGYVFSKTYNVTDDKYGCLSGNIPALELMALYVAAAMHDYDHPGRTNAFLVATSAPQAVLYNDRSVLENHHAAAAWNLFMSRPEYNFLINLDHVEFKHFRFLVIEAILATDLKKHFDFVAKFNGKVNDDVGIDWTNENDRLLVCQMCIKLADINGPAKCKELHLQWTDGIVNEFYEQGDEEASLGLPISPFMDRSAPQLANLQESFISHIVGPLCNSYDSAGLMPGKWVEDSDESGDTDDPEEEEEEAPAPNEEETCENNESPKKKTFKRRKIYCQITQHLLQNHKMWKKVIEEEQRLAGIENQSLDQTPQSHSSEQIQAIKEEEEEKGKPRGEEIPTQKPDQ
T2 sequence (Q08499 whole entry): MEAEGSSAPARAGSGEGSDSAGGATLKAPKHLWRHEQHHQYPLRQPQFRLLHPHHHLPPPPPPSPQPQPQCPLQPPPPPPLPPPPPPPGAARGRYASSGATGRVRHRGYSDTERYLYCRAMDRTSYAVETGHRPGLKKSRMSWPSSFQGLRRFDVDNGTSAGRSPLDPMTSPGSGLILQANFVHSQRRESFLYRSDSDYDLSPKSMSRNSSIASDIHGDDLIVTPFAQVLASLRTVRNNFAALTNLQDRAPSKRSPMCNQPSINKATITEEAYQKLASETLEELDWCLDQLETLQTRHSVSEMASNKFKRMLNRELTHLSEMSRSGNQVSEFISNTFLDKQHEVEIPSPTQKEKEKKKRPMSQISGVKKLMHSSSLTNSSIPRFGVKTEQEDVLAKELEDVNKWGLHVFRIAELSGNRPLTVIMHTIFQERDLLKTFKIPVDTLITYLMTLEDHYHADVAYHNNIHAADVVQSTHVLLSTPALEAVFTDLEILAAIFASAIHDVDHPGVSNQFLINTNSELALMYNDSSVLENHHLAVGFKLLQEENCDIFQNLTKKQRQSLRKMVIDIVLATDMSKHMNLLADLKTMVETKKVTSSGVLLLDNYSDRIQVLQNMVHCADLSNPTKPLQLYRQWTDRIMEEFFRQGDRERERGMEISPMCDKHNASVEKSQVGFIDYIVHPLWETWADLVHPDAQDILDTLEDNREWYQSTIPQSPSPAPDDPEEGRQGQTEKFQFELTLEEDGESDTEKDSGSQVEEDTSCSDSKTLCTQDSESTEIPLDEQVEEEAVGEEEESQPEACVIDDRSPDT
T1 sequence (Q13946 whole entry): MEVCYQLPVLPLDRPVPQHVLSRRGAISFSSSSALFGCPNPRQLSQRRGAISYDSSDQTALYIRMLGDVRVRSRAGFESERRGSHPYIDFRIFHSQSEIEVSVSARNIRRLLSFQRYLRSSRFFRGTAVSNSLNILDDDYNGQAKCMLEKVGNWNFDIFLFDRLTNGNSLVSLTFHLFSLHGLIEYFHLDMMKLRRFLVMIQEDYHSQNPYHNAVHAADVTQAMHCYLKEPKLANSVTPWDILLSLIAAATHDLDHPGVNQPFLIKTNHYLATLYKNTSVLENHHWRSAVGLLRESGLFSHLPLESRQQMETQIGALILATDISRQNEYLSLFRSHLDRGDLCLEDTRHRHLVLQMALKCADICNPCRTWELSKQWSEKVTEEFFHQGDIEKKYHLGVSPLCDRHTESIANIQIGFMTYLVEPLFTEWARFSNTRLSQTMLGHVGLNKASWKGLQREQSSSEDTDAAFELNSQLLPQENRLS

| SMILES | inhibition [1] | IC50 [12] | further results |
| --- | --- | --- | --- |
| O=[N+]([O-])c1cc(Cl)ccc1Sc1ccncc1 | 91% | 0.72 µM | inhibition [2]: 74%; IC50 [3]: 4.4 µM; inhibition [4]: Active; inhibition [5]: 76%; inhibition [6]: 77%; Activity [7]: Active; IC50 [8]: 3 µM; IC50 [9]: 13.9 µM; inhibition [10]: Active; inhibition [11]: 33% |
| O=[N+]([O-])c1ccc(Sc2ccc([N+](=O)[O-])cc2Cl)cc1 | 1% |  |  |
| Cc1cnc(Sc2cccc(N)c2)c([N+](=O)[O-])c1 | 3% |  |  |
| CC(=O)Nc1ccc(Sc2ccc([N+](=O)[O-])cc2Cl)cc1 | 26% |  |  |
| COc1ccc(Sc2ccncc2)cc1 | 18% |  |  |
| Nc1ccc(Oc2ccc(Cl)cc2[N+](=O)[O-])cc1 | 70% | 3.3 µM |  |
| O=[N+]([O-])c1cc(Cl)ccc1Sc1ccc(Br)cc1 | 11% |  |  |
| O=[N+]([O-])c1ccc(Cl)cc1Sc1ccncc1 | 80% | 1.88 µM |  |
| Nc1ccc(Oc2ccc([N+](=O)[O-])cc2Cl)cc1 | 77% | 2.2 µM |  |
| O=[N+]([O-])c1ccc(Sc2ccccc2)c(Cl)c1 | 74% | 2.2 µM |  |
| O=[N+]([O-])c1ccc(Sc2ccc(Br)cc2)c(Cl)c1 | 23% |  |  |
| c1ccc(-c2ccc(Sc3ccccn3)cc2)cc1 | 32% |  |  |
| CC(=O)Nc1ccccc1Sc1sccc1[N+](=O)[O-] | 31% |  |  |
| O=[N+]([O-])c1ccsc1Sc1sccc1[N+](=O)[O-] | 31% |  |  |
| c1ccc(Sc2ccncc2)cc1 | 44% |  |  |
| CC(=O)c1ccc(Sc2ccncc2)c([N+](=O)[O-])c1 | 56% | 3.8 µM |  |
| COc1cc(COC(=O)c2ccc(-c3ccccc3)o2)cc(OC)c1OC |  |  | Activity [13]: Non-toxic; IC50 [14]: 5.17 µM |
| S=c1[nH]c2ccccc2c(=S)n1-c1ccccc1 |  |  | Activity [13]: Non-toxic; IC50 [14]: 1.04 µM |
| Nc1ccc(Sc2ccc([N+](=O)[O-])cc2Cl)cc1 | 83% | 3.97 µM |  |
| O=[N+]([O-])c1ccc(Sc2cccs2)c(Cl)c1 | 69% | 5.2 µM |  |
| CC(=O)NNc1ccccc1Sc1ccccc1Br | 27% |  |  |

| SMILES | inhibition [1] | IC50 [12] | further results |
| --- | --- | --- | --- |
| O=[N+]([O-])c1cc(Cl)ccc1Sc1cccs1 | 81% | 1.6 µM |  |
| Br.OCC/N=c1/nc(-c2ccccc2)n(-c2ccccc2)s1 |  |  | Activity [13]: Non-toxic; IC50 [14]: 1.11 µM |
| Cc1ccc([N+](=O)[O-])cc1S(=O)(=O)N(C)C | 99% |  | IC50 [3]: 1.8 µM; IC50 [8]: 1.28 µM; inhibition [11]: 0.43% |
| COc1ccc(Sc2cccnc2)cc1 | 17% |  |  |
| CC(=O)Nc1ccc(Sc2ccc(Cl)cc2[N+](=O)[O-])cc1 | 7% |  |  |
| Cc1cnc(Sc2ccc(-c3ccccc3)cc2)c([N+](=O)[O-])c1 | 2% |  |  |
| O=[N+]([O-])c1ccc(SCc2ccccc2Br)c(Cl)c1 | 33% |  |  |
| Nc1cccc(Sc2ccncc2)c1 | 36% |  |  |
| CC(C)c1ccc(Sc2ccc(Cl)cc2[N+](=O)[O-])cc1 | 10% |  |  |
| Nc1ccc(Sc2ccc(F)cc2[N+](=O)[O-])cc1 | 64% | 6.18 µM |  |
| c1cnc(Sc2ccncc2)nc1 | 12% |  |  |
| CC(=O)Nc1ccc(Oc2ccc(Cl)cc2[N+](=O)[O-])cc1 | 17% |  |  |
| Nc1ccc(Sc2ccc(Cl)cc2N)cc1 | 13% |  |  |
| CC(C)c1ccc(Sc2ccc([N+](=O)[O-])cc2Cl)cc1 | 15% |  |  |
| Nc1ccc(Sc2ccc(N)cc2Cl)cc1 | 46% | 6.5 µM |  |
| CC(=O)Nc1ccc(Oc2ccc([N+](=O)[O-])cc2Cl)cc1 | 4% |  |  |
| O=[N+]([O-])c1ccc(Cl)cc1Sc1ccc(Br)cc1 | 36% |  |  |
| O=[N+]([O-])c1ccc(Sc2ccc(Cl)cc2[N+](=O)[O-])cc1 | 6% |  |  |
| O=c1c2ccccc2[nH]c(=S)n1-c1ccccc1 | 76% | 4.68 µM |  |
| Cc1cnc(Sc2ccncc2)c([N+](=O)[O-])c1 | 27% |  |  |
| Nc1ccc(Sc2ccc([N+](=O)[O-])cc2C(F)(F)F)cc1 | 63% | 9.27 µM |  |

Further lines, with some results ahead:

| inhibition [1] | IC50 [12] | SMILES | further results |
| --- | --- | --- | --- |
| 17% |  | CC(C)c1ccccc1Sc1ccc([N+](=O)[O-])cc1Cl |  |
| 69% | 5.75 µM | Nc1ccccc1Sc1ccc(Cl)cc1[N+](=O)[O-] |  |
| 69% | 3.6 µM | O=[N+]([O-])c1cc(Cl)ccc1Sc1ccccn1 |  |
| 87% | 1.5 µM | O=[N+]([O-])c1cc(Cl)ccc1Sc1ccccc1 | inhibition [2]: 13%; inhibition [4]: Active; inhibition [5]: 74%; inhibition [6]: 28%; Activity [7]: Active; IC50 [9]: 1.5 µM; inhibition [10]: Active; inhibition [11]: 46% |
| 42% |  | Nc1ccccc1Sc1ccc([N+](=O)[O-])cc1C(F)(F)F |  |
| 79% | 1.47 µM | Nc1ccc(Sc2ccc([N+](=O)[O-])c(Cl)c2)cc1 | inhibition [2]: 3%; inhibition [4]: Active; inhibition [5]: 42%; inhibition [6]: 2%; Activity [7]: Active; inhibition [10]: Active; inhibition [11]: 22% |
| 66% | 5.45 µM | Nc1ccccc1Sc1cc(Cl)ccc1[N+](=O)[O-] |  |
| 74% | 6.48 µM | Nc1ccccc1Sc1cc(Cl)c(Cl)cc1[N+](=O)[O-] |  |
| 68% | 5.69 µM | Nc1cccc(Sc2ccc(Cl)cc2[N+](=O)[O-])c1 |  |
| 38% |  | Nc1ccccc1Sc1ccc(F)cc1[N+](=O)[O-] |  |
| 56% | 7.98 µM | O=[N+]([O-])c1ccc(Cl)cc1Sc1ccccn1 |  |
| 69% | 1.01 µM | O=[N+]([O-])c1ccc(Cl)cc1Sc1ccccc1Br | inhibition [2]: 2%; inhibition [4]: Active; inhibition [5]: 71%; inhibition [6]: 6%; Activity [7]: Active; IC50 [9]: 2.2 µM; inhibition [10]: Active; inhibition [11]: 16% |
| 31% |  | O=[N+]([O-])c1cc(Cl)ccc1SCc1ccccc1Br |  |
| 79% | 0.99 µM | O=[N+]([O-])c1cc(Cl)ccc1Sc1ccccc1Br | inhibition [2]: 44%; inhibition [4]: Active; inhibition [5]: 92%; inhibition [6]: 30%; Activity [7]: Active; IC50 [9]: 1.41 µM; inhibition [10]: Active; inhibition [11]: 60% |
| 71% | 2.2 µM | Nc1ccc(Sc2cc(Cl)ccc2[N+](=O)[O-])cc1 |  |
| 78% | 3.2 µM | Nc1cccc(Sc2ccc([N+](=O)[O-])cc2Cl)c1 |  |
|  | 7.3 µM | Nc1ccc(Cl)cc1Sc1ccccc1[N+](=O)[O-] |  |
| 60% | 8.77 µM | Nc1ccccc1Sc1ccc([N+](=O)[O-])cc1Cl |  |
|  | 4.27 µM | Nc1ccccc1Sc1sccc1[N+](=O)[O-] |  |
| 49% | 2.88 µM | O=[N+]([O-])c1cc(Cl)c(Cl)cc1Sc1ccccc1Br |  |
| 59% | 2.14 µM | O=[N+]([O-])c1ccc(Sc2ccccc2Br)c(Cl)c1 |  |
| 58% | 2.1 µM | CC(=O)Nc1ccccc1Sc1cc(Cl)ccc1[N+](=O)[O-] | inhibition [2]: 10%; inhibition [6]: 11%; inhibition [11]: 10% |
